RGS4 block: RGS4 inhibitors, primary screen, cell-based, HEK293 M3R inducible RGS4, calcium flux. AID 463165, 2010. Fluo-4 calcium flux; active compounds read high; triggered by carbachol at its EC20. B-score at 10 µM. Regulator of G-protein signaling 4 (Homo sapiens), P49798. 310,000 compounds, 0.45% hits;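 active means B-score, a plate-corrected calcium signal, over three deviations above library mean, with baseline fluorescence within five deviations of library mean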;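 further: RGS4 expression induced by doxycycline in cells with stable M3 receptor; B-score is computed from the integrated fluorescence ratio over baseline after carbachol; higher B-score means a larger calcium signal and so more RGS4 inhibition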
Target sequence (P49798 whole entry, looked up): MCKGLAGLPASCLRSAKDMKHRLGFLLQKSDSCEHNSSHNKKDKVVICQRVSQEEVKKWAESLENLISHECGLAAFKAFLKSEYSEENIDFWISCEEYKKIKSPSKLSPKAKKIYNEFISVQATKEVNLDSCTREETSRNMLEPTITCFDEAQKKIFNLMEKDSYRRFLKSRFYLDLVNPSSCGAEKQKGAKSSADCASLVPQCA
MrgX1 allo act: positive allosteric modulators of MrgX1, primary screen, HEK293 cells, Fluo-4 calcium flux; Mas-related G-protein coupled receptor member X1 (Homo sapiens), Q96LB2; FDSS; active compounds read high; B-score at 10 µM; 310,000 compounds, 0.63% hits; AID 588675, 2011;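 active means plate-corrected calcium response at least 3 library SD above typical, normal starting fluorescence, not activating the receptor alone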;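 further: compound read alongside a low EC10 to EC30 dose of BAM8-22 agonist; peak minus trough fluorescence over baseline measured at the second addition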
Target sequence (Q96LB2 whole entry, looked up): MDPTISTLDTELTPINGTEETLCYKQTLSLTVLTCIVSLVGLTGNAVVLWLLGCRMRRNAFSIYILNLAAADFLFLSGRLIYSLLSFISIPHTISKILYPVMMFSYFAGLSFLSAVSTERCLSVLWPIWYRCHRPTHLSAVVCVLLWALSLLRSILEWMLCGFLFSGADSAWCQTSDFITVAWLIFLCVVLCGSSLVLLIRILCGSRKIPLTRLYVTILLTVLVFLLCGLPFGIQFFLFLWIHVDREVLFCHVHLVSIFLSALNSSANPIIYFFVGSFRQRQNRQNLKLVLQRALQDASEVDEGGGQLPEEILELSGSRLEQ
MrgX1 agonist: agonists of human MrgX1 receptor, primary screen, HEK293 cells, Fluo-4 calcium flux | Mas-related G-protein coupled receptor member X1 (Homo sapiens), Q96LB2 | Fluo-4 calcium fluorescence, agonist mode; active compounds read high | B-score at 10 µM | 310,000 compounds, 0.44% hits | AID 588627, 2011;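 active means calcium response B-score plate-corrected fluorescence ratio at least 3 library SD, with starting fluorescence B-score inside 5 SD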
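Assay system: MrgX1-expressing HEK293 cells / Amount: fifteen thousand cells per well / Doses: test compound in the initial addition of three / Timing: cells plated overnight, dye loaded 0.5 h 37 °C, 0.5 h room temperature / Technique: kinetic calcium dye fluorescence, Fluo-4 NW / Control set: positive and negative controls per plate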
MrgX1 antagonist: antagonists of human MrgX1 receptor, primary screen, HEK293 cells, Fluo-4 calcium flux. Mas-related G-protein coupled receptor member X1 (Homo sapiens), Q96LB2. BAM8-22 antagonism; active compounds read low. B-score at 10 µM. 310,000 compounds, 1.3% hits. AID 588676, 2011;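 active means calcium-response B-score plate-corrected more than 3 library SD below zero, starting fluorescence within 5 deviations, no agonist response on first addition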;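 further: peak minus trough fluorescence over baseline after final BAM8-22 challenge near maximal dose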
RGS4 pot: RGS4 potentiators or activators, primary screen, cell-based, HEK293 M3R inducible RGS4, calcium flux; AID 463111, 2010; 310,000 compounds, 0.92% hits; B-score at 10 µM; carbachol calcium flux Fluo4; active compounds read low;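 active means B-score of the integrated calcium signal more than 4 SD below the library mean, with starting fluorescence not abnormally high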;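 further: negative B-score means reduced calcium response which marks RGS4 activation or potentiation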
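test system = HEK293 cells with stable M3R and inducible RGS4 | schedule = recording 10 s baseline at 1 Hz, 100 s post-agonist | technique = Fluo4-AM (2 µM) calcium-flux fluorescence, kinetic read | measure = Agonist-evoked peak-minus-minimum fluorescence over baseline, integrated ratio, B score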
MrgX1 allo conf: MrgX1 positive allosteric modulators, duplicate retest, confirmation, HEK293 cells, Fluo-4 calcium flux; Fluo-4 calcium fluorescence, FDSS; activation (ratio percentage), % at 10 µM; shares compounds with MrgX1 allo act; AID 602413, 2012; 1,200 compounds, 13% hits;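 active means ratio at least 3 SD above the weak peptide control, stable starting fluorescence, no direct agonism earlier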;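 further: compound followed by low BAM8-22 agonist challenge near EC20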
HEK293 Ca flux: nonspecific calcium signal in parental HEK293, confirmation, counter-screen for MrgX1 antagonist project, parental HEK293 cells, Fluo-4 calcium flux; shares compounds with MrgX1 antagonist; Fluo-4 calcium fluorescence, FDSS; fluorescence ratio F(max-min)/F0 at 10 µM; 4,000 compounds, 2% hits;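 active means duplicate-averaged calcium fluorescence ratio at least three times the standard deviation of buffer wells, a nonspecific response in parental cells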
HEK293 Ca counter: calcium response in parental HEK293 cells, primary screen, counter-screen for MrgX1 allosteric activator project, cell-based, Fluo-4 calcium flux, duplicate; 4,000 compounds, 0.4% hits; shares compounds with MrgX1 antagonist; fluorescence ratio F(max-min)/F0 at 10 µM; Fluo-4 fluorescence ratio; active compounds read high;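 active means calcium fluorescence ratio, averaged over duplicates, at least 3 SD of the buffer-well ratio, meaning a nonspecific response in receptor-free cells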;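 further: untransfected parental HEK293 lacking MrgX1 used as counterscreen for MrgX1 allosteric activators; fluorescence change taken during the second addition on a kinetic imager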
HEK293 Ca cntr2: calcium response in parental HEK293 cells, primary screen, counter-screen for MrgX1 agonist project, cell-based, Fluo-4 calcium flux, duplicate, agonist mode | shares compounds with MrgX1 antagonist | Fluo-4 calcium fluorescence (FDSS); active compounds read high | fluorescence ratio F(max-min)/F0 at 10 µM | 4,000 compounds, 8.7% hits | AID 624115, 2012;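 active means calcium fluorescence ratio at least three times the spread of buffer wells, meaning a non-specific response in parental cells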
Starred values were filed as active, the others as inactive; i = inactive; nt = not tested or not shown. Compounds with a hit are over-represented: about 3.5% of the library has one in this group of screens.

SMILES	RGS4 block	MrgX1 allo act	MrgX1 agonist	MrgX1 antagonist	RGS4 pot	MrgX1 allo conf	HEK293 Ca flux	HEK293 Ca counter	HEK293 Ca cntr2
COc1ccc(-c2nn(-c3ccccc3)cc2CO)cc1	i	10*	i	i	i	i	i	i	i
CC(C)CCN1C(Nc2ccccc2)=NC[C@@H]1C	i	i	i	i	i	nt	nt	nt	nt
O=C1/C(=C/c2ccc(O)cc2)COc2ccccc21	i	i	i	i	i	nt	nt	nt	nt
COc1ccc(CNc2cccc(F)c2)cc1Br	i	6.5*	i	i	i	i	i	i	i
CNS(=O)(=O)c1ccc(CCC(=O)N2CCN(c3ccccc3OC)CC2)cc1	i	11*	i	i	i	i	i	i	i
CCN(CC)CCN1C(=O)C(=O)/C(=C(/O)c2ccc(S(=O)(=O)N3CCOCC3)cc2)C1c1ccc(Cl)cc1 (stereo not given)	i	i	i	i	i	nt	nt	nt	nt
O=C1CC(NCc2ccc(F)cc2)C(=O)N1c1ccccc1 (stereo not given)	i	8.1*	i	i	i	i	i	i	i
NC(=O)C1CCN(C(=O)CCC(=O)c2ccc(Br)cc2)CC1	i	8.7*	i	i	i	i	i	i	i
COc1ccc(NC(=O)CSc2nnc(-c3cccs3)n2N)c(OC)c1	i	i	i	i	i	nt	nt	nt	nt
CCN(CC)C(=O)C(=O)c1c(-c2ccccc2)[nH]c2ccccc12	i	15*	i	i	i	i	i	i	i
COc1ccc(S(=O)(=O)N2CCCOC2CNC(=O)C(=O)NCc2ccncc2)cc1 (stereo not given)	i	i	i	i	i	nt	nt	nt	nt
CCCCOc1ccc(/C=C/C(=O)OCC(=O)NC(=O)NCC(C)C)cc1OCC	i	i	i	i	i	nt	nt	nt	nt
O=C(CCl)N(CCc1ccccc1)CCc1ccccc1	i	7.7*	i	i	i	i	i	i	i
CC(C)(C)C(=O)/C=c1\[nH]c(=O)/c(=C\c2ccc(F)cc2)s1	i	i	i	i	i	nt	nt	nt	nt
Cc1ccc(/C=N/NC(=O)COc2ccc(Cl)c(C)c2)o1	i	i	i	i	i	nt	nt	nt	nt
CC(=O)Cc1nsc(NC(=O)c2ccc(-c3ccccc3Cl)o2)n1	i	26*	i	i	i	i	i	i	i
Nc1nc(Nc2ccccc2Br)nc(C(F)(F)F)n1	i	9.1*	i	i	i	i	i	i	i
CCN(CC(=O)Nc1cc(Cl)ccc1C)C(=O)COc1cccc2c1OC(C)(C)C2	i	i	i	i	i	nt	nt	nt	nt
CCN1CC2=C(OC(N)=C(C#N)C2c2cccs2)/C(=C/c2cccs2)C1 (stereo not given)	i	8.2*	i	i	i	i	i	i	i
Cc1cccc(N2CCN(C(=O)c3ccc4c(c3)OCCO4)CC2)c1C	i	i	i	i	i	nt	nt	nt	nt
O=C(NCCCn1cccn1)C1CCC(=O)N(Cc2cccc(C(F)(F)F)c2)C1 (stereo not given)	i	7.8*	i	i	i	i	i	i	i
COC(=O)c1ccccc1NC(=O)CN(CCc1ccccc1)S(C)(=O)=O	i	9.5*	i	i	i	i	i	i	i
Cc1ccccc1CC1(CO)CCCN(C(=O)c2ccc(F)cc2)C1 (stereo not given)	i	10*	i	i	i	i	i	i	i
c1ccc(-c2noc(-c3cccc4ccccc34)n2)nc1	i	8.4*	i	i	i	i	0.53*	i	i
CCCCCN(C(=O)CCC(=O)OCC(=O)Nc1cccc(CC)c1)c1c(N)n(CCCC)c(=O)[nH]c1=O	i	i	i	i	i	nt	nt	nt	nt
SMILES	RGS4 block	MrgX1 allo act	MrgX1 agonist	MrgX1 antagonist	RGS4 pot	MrgX1 allo conf	HEK293 Ca flux	HEK293 Ca counter	HEK293 Ca cntr2
COc1ccc(S(=O)(=O)/N=C2/C=CC(=O)C(C)=C2C)cc1	i	i	i	i	i	nt	nt	nt	nt
O=c1oc2ccccc2n1Cc1cccc(C(F)(F)F)c1	i	i	i	i	i	nt	nt	nt	nt
Cc1sc2ncnc(NCC(C)(C)N3CCOCC3)c2c1C	i	8.7*	i	i	i	i	i	i	i
Cc1ccc(S(=O)(=O)NNC(=O)c2ccc(NC(=O)C3CC3)cc2)cc1	i	i	i	i	i	nt	nt	nt	nt
CCN(CC)C(=O)c1cc2sc3ccccc3c2s1	i	9.1*	i	i	i	i	i	i	i
CCOc1cc(C2C(C(=O)c3ccco3)=C(O)C(=O)N2CC2CCCO2)ccc1O (stereo not given)	i	i	i	i	i	nt	nt	nt	nt
CC(Oc1cccc2cccnc12)C(=O)N/N=C/c1ccccc1 (stereo not given)	i	i	i	i	i	nt	nt	nt	nt
O=CN1CCN(S(=O)(=O)c2ccc(S(=O)(=O)NC3CCCCC3)cc2)CC1	i	i	i	i	i	nt	nt	nt	nt
CC(=O)c1nnn(-c2nc(N)nc(N(c3ccccc3)c3ccccc3)n2)c1C	i	13*	i	i	i	16%*	i	i	i
CCC(C)N(C(=O)CSc1nnc(NC(C)C)s1)C1CCS(=O)(=O)C1 (stereo not given)	i	i	i	i	i	nt	nt	nt	nt
COc1ccc(OC)c(N(CC(=O)N2CCN(c3cc(Cl)ccc3C)CC2)S(C)(=O)=O)c1	i	29*	i	i	i	93%*	i	i	54*

Screens from PubChem BioAssay.
